This note sets out measurements from ChEMBL document CHEMBL5678818, “Discovery of potent SOS1 inhibitors that block RAS activation via disruption of the RAS-SOS1 interaction” (Proc Natl Acad Sci U S A, 2019).

Experiment [1] concerns ALK tyrosine kinase receptor (Homo sapiens), Q9UM73 [C1156Y]. Put plainly: Inhibition of ALK C1156Y mutant (unknown origin) assessed as residual activity at 1000 nM by KINOMEscan analysis relative to control.
Experiment [2] has as its target Receptor tyrosine-protein kinase erbB-2 (Homo sapiens) (UniProt P04626). The experiment in a line: Inhibition of ERBB2 (unknown origin) assessed as residual activity at 1000 nM by KINOMEscan analysis relative to control.
Experiment [3] concerns the target Serine/threonine-protein kinase pim-1 (Homo sapiens) (UniProt P11309). Put plainly: Inhibition of PIM1 (unknown origin) assessed as residual activity at 1000 nM by KINOMEscan analysis relative to control.
The target in experiment [4] is Mitogen-activated protein kinase kinase kinase 9 (Homo sapiens) (UniProt P80192). Put plainly: Inhibition of MLK1 (unknown origin) assessed as residual activity at 1000 nM by KINOMEscan analysis relative to control.
Chain of Mitogen-activated protein kinase kinase kinase 9 (Homo sapiens) (P80192 whole entry, looked up): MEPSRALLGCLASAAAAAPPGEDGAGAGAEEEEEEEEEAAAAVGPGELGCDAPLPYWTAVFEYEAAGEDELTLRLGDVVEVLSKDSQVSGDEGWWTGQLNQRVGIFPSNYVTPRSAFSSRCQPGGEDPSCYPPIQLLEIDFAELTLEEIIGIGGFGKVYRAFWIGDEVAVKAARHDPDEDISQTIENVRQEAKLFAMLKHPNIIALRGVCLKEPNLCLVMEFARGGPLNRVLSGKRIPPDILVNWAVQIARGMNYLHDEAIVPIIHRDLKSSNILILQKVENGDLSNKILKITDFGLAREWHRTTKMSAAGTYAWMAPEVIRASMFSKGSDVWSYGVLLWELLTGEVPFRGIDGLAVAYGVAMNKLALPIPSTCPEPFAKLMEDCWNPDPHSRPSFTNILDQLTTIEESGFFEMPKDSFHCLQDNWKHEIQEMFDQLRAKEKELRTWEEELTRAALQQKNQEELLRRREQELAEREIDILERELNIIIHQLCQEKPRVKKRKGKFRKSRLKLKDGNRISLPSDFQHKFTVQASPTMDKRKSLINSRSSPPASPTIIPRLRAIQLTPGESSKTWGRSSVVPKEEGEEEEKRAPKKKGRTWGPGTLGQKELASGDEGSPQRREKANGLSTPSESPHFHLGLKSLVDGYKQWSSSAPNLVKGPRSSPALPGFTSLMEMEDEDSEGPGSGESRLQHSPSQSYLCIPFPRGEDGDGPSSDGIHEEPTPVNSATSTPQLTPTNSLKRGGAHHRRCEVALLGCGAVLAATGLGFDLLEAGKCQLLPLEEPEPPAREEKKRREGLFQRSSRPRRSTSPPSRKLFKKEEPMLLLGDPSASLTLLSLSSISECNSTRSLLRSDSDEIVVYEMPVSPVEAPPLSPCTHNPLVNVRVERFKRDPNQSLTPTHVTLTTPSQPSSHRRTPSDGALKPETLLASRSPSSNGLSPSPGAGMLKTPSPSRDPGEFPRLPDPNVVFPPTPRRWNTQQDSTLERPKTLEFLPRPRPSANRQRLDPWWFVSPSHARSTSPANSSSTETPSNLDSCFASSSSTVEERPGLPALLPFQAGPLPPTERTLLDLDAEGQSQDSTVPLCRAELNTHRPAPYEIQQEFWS
In experiment [5] the target is T1, Dual specificity tyrosine-phosphorylation-regulated kinase 2 (Homo sapiens) (UniProt Q92630).
T1 sequence (whole entry): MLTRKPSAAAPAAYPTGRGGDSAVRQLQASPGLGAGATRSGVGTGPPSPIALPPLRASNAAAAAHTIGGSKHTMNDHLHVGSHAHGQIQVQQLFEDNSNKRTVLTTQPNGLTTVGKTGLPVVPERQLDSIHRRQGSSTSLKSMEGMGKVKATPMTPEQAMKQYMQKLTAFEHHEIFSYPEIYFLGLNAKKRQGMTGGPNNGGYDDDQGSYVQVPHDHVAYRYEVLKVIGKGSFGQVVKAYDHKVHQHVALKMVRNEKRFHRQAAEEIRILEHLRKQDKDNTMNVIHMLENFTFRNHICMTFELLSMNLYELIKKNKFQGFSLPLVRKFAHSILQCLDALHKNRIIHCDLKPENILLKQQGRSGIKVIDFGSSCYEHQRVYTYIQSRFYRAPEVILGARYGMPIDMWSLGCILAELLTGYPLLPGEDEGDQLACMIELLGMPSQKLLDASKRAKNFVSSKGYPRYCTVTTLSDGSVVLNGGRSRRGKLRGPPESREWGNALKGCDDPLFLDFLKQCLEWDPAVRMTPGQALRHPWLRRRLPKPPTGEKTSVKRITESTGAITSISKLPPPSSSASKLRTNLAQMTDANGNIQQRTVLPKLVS
Put plainly: Inhibition of DYRK2 (unknown origin) assessed as residual activity at 1000 nM by KINOMEscan analysis relative to control.

Experiment [6] deals with T2, Son of sevenless homolog 1 (Homo sapiens) (UniProt Q07889).
T2 sequence (whole entry): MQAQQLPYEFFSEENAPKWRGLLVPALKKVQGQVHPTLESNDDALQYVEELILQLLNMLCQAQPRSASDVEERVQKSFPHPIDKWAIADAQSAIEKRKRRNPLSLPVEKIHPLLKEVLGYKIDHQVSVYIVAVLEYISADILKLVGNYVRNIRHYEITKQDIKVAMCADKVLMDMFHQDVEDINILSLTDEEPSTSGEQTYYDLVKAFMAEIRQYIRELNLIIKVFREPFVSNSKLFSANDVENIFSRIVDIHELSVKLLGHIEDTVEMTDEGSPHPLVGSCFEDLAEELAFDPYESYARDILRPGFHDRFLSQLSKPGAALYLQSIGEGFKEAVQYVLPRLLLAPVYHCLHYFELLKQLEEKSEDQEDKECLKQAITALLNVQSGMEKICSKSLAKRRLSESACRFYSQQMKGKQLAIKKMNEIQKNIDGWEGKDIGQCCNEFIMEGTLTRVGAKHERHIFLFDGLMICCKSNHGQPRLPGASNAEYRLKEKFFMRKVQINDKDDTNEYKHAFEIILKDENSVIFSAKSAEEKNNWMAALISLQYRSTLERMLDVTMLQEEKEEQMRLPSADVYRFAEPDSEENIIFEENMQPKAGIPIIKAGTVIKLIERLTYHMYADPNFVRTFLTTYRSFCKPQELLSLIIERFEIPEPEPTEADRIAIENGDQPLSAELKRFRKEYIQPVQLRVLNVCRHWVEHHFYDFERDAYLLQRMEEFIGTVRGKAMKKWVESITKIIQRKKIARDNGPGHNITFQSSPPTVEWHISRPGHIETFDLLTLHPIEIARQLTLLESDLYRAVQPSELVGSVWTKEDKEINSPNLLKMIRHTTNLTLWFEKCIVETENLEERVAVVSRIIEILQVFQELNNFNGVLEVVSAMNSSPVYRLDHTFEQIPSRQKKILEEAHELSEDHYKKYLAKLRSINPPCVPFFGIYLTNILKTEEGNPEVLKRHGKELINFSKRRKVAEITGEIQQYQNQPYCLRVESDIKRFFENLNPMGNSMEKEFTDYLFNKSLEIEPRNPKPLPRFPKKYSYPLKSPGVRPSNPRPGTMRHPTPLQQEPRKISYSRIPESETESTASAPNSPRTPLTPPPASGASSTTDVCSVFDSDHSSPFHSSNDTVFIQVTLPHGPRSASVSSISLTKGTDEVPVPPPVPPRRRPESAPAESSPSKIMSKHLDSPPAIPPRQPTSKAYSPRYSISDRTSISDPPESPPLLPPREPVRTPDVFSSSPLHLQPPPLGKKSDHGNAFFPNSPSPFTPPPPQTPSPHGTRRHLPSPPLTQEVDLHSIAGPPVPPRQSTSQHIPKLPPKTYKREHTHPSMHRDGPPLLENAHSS
The experiment in a line: Binding affinity to N-terminal His10-tagged wild-type recombinant human SOS1 catalytic domain (564 to 1049 residues) expressed in Escherichia coli assessed as change in enthalpy by ITC analysis. The method, boiled down:
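SOS1cat was titrated into a solution of the test ligand. Integrated injection enthalpies were plotted against the protein-to-compound molar ratio and fitted to derive the thermodynamic binding parameters.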
(In ITC the heat of successive injections is recorded.)

“And” between values parts separate entries of the source, which are not always exact repeats. Equal entries are not always repeated.

Chain of Receptor tyrosine-protein kinase erbB-2 (Homo sapiens) (P04626 whole entry): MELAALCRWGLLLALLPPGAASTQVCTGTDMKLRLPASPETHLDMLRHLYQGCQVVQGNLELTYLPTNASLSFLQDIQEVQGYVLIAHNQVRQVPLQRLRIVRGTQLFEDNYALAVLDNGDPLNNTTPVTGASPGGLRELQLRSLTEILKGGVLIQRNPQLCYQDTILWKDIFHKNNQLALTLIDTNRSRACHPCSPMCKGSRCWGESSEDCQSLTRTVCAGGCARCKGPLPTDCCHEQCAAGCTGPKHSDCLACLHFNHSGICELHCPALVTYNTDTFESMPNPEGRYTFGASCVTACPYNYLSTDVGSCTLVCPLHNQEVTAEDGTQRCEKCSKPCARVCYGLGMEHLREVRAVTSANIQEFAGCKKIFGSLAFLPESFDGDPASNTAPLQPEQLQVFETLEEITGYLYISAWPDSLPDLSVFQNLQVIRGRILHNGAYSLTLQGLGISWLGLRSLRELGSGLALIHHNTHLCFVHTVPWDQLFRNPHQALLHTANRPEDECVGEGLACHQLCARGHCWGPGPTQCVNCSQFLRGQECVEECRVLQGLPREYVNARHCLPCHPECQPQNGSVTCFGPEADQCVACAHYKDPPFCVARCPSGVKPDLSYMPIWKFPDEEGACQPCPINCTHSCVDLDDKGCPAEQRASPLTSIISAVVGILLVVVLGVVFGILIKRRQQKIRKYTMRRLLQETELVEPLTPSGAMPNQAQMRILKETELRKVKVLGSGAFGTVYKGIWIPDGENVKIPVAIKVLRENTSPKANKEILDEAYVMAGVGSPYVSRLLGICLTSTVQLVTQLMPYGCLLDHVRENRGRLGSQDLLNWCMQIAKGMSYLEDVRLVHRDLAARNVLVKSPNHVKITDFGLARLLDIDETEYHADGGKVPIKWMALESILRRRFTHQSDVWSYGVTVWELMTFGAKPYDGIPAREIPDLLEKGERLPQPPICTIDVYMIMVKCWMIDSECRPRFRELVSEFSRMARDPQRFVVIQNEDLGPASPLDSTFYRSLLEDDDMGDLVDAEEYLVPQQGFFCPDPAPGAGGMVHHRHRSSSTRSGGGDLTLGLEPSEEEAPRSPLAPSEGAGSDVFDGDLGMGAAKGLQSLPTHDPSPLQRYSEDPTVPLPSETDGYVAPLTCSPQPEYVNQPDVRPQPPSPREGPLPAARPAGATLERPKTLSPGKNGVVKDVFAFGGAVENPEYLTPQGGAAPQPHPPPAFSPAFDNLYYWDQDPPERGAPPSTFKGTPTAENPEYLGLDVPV
Chain of Serine/threonine-protein kinase pim-1 (Homo sapiens) (P11309 whole entry, looked up): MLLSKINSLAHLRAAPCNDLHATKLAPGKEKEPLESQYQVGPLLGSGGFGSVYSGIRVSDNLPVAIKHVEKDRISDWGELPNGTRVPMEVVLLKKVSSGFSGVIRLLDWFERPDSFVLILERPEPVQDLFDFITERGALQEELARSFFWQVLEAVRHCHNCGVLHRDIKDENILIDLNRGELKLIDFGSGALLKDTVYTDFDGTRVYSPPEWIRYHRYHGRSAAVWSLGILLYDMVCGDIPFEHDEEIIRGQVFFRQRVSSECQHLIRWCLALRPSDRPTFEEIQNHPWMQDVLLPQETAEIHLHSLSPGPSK
Chain of ALK tyrosine kinase receptor (Homo sapiens), Q9UM73 [C1156Y] (Q9UM73 whole entry C1156Y, looked up): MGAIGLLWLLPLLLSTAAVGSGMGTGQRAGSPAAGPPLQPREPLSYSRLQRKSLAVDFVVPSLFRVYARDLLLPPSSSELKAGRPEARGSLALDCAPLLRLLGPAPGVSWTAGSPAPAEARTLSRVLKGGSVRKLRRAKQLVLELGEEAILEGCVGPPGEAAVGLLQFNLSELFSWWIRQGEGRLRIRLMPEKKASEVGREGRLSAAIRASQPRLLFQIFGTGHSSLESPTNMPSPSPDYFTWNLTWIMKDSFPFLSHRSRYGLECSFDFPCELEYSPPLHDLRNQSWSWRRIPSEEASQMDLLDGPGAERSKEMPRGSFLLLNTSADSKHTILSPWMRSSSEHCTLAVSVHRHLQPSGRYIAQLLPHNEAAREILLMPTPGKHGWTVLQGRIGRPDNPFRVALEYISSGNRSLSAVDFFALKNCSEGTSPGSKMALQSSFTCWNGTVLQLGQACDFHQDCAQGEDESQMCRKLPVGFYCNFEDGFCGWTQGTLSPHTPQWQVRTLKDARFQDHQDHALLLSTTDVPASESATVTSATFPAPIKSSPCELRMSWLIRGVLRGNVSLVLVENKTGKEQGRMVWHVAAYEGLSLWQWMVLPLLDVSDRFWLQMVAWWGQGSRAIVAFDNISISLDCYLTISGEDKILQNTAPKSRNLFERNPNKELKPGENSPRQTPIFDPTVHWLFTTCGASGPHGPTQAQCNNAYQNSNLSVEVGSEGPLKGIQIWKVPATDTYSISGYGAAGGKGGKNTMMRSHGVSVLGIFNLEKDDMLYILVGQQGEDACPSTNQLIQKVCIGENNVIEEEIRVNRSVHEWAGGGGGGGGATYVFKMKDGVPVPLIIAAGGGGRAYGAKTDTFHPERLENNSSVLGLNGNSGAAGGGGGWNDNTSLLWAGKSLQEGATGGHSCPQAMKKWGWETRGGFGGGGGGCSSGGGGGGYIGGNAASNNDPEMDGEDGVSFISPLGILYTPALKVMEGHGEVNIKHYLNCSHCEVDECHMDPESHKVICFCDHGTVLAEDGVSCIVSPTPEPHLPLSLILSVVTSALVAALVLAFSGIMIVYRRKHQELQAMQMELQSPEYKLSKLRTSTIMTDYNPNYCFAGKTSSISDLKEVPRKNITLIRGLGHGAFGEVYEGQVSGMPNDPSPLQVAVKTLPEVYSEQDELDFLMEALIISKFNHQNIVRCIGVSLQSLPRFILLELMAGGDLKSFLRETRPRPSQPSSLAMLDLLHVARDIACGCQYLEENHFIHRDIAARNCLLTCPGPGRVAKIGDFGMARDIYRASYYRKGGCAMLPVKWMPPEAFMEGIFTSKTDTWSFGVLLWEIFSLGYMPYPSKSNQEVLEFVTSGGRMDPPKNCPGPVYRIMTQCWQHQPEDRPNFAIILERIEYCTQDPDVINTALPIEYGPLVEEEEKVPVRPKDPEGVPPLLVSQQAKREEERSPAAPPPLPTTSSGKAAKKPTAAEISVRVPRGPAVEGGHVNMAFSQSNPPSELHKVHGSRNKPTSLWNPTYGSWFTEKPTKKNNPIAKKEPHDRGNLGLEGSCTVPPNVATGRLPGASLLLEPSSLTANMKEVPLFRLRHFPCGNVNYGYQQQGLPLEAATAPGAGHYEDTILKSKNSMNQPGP

Turning to `COc1cc2nc(C)nc(N[C@H](C)c3cccc(-c4cn[nH]c4)c3)c2cc1OC`, the Activity came to 80% in experiment [1]; 76% in experiment [2]; 79% in experiment [3]; 84% in experiment [4]; 99% in experiment [5].

For `COc1cc2ncnc(N[C@H](C)c3cccc4ccccc34)c2cc1OC`, the Activity in experiment [1] amounted to 86%; in experiment [2], 26%; in experiment [3] it was 98%; in experiment [4], 100%; in experiment [5], 90%. Besides, the deltaH in experiment [6] is -14.1 kcal/mol.

For `CNCc1ccccc1-c1csc([C@@H](C)Nc2nc(C)nc3cc(OC)c(OC)cc23)c1` [BAY-293], the deltaH in experiment [6] is -16.1 kcal/mol and -17.9 kcal/mol.
